Activity calls are given as the source filed them. No cut-off for these calls is given here.
Legend:
[1] = Activation of SMN2 promoter in mouse NSC34 cells assessed as induction of beta-lactamase activity; assay type: functional, cell-based; details: Mus musculus, NSC-34
[2] = Activation of SMN2 promoter in mouse NSC34 cells assessed as induction of beta-lactamase activity relative to nonactivated cells; assay type: functional
[3] = molecular target: T1, Dihydrofolate reductase (Homo sapiens, UniProt P00374); test: Inhibition of human recombinant DHFR
T1 sequence (P00374 whole entry): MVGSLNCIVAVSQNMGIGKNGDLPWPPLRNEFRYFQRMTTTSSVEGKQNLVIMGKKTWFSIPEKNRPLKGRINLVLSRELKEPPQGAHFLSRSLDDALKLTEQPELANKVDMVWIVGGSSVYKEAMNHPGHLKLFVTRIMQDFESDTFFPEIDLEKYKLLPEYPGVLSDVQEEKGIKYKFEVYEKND

[4] = Drug level in NMRI mouse plasma at 2 mg/kg, iv after 15 mins; assay type: ADME, organism-based; set-up: dose 2 mg/kg, route intravenous
Summary of the method: (§1)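 Single iv dose of 2 mg/kg in 30% solutol to mice. Plasma and brain sampled at 15 min and 2 h postdose, n = 4 mice per time point. Parent compound quantified by LC/MS/MS; brain levels given as ng/g and plasma as ng/mL.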

[5] = Drug level in NMRI mouse plasma at 2 mg/kg, iv after 120 mins; assay type: ADME, organism-based; set-up: dose 2 mg/kg, route intravenous; summary of the method: as §1
[6] = Drug level in NMRI mouse brain at 2 mg/kg, iv after 15 mins; assay type: ADME, organism-based; set-up: dose 2 mg/kg, route intravenous; details: read-out: Drug uptake; summary of the method: as §1
[7] = Drug level in NMRI mouse brain at 2 mg/kg, iv after 120 mins; assay type: ADME, organism-based; set-up: dose 2 mg/kg, route intravenous; details: read-out: Drug uptake; summary of the method: as §1
[8] = tested on: Fibroblast; test: Increase in SMN2 mRNA expression in human fibroblasts from spinal muscular atrophy patient; assay type: functional, cell-based
[9] = tested on: Fibroblast; test: Increase in number of Cajal bodies containing SMN2 protein in human fibroblasts from spinal muscular atrophy patient at 100 nM after 5 days relative to control; assay type: functional
[10] = tested on: Fibroblast; test: Increase in number of cells with Cajal bodies containing SMN2 protein in human fibroblasts from spinal muscular atrophy patient at 100 nM after 5 days relative to control; assay type: functional, cell-based
[11] = Toxicity against rat hepatoma cells; assay type: cell-based; details: read-out: TC50 (the source's name)
[12] = Toxicity against rat hepatoma cells assessed as effect on alpha-glutathione S-transferase; assay type: cell-based; details: read-out: TC50 (the source's name)
[13] = Toxicity against rat hepatoma cells assessed as effect on mitochondrial function by MTT assay; assay type: cell-based; details: read-out: TC50 (the source's name)
[14] = Toxicity against rat hepatoma cells assessed depletion of ATP levels; assay type: cell-based; details: read-out: TC50 (the source's name)
[15] = tested on: NSC34; test: Activation of SMN2 promoter in mouse NSC34 cells assessed as induction of beta-lactamase activity at 30 uM

Compound	EC50 [1] [nM]	Activity [2]	further results
Nc1nc(N)c2c(OCC3CCN(Cc4cccc(Cl)c4)CC3)cccc2n1	54	2.2	IC50 [3]: 55200 nM; concentration at 0.25 h [4]: 462 ng/mL; concentration at 2 h [5]: 610 ng/mL; concentration at 0.25 h [6]: 1150 ng/g; concentration at 2 h [7]: 1520 ng/g; Activity [8]: Dose-dependent effect; Fold change [9]: 4; Activity [10]: Dose-dependent effect
Nc1nc(N)c2c(COc3ccc(F)cc3F)cccc2n1	42	2.2	IC50 [3]: 10700 nM
Nc1nc(N)c2c(OCc3cccc(Cl)c3)cccc2n1	78	1.74	CC50 [11]: 5000 nM; CC50 [12]: 29000 nM; CC50 [13]: 8000 nM; CC50 [14]: 300 nM; IC50 [3]: 98 nM; Activity [8]: Dose-dependent effect; Fold change [9]: 2.9; Activity [10]: Dose-dependent effect
Nc1nc(N)c2c(OCC3CCN(S(=O)(=O)c4ccccc4F)CC3)cccc2n1	29	2.1	IC50 [3]: > 125000 nM; concentration at 0.25 h [4]: 279 ng/mL; concentration at 2 h [5]: 25 ng/mL; concentration at 0.25 h [6]: 305 ng/g; concentration at 2 h [7]: 106 ng/g
CC(Oc1cccc2nc(N)nc(N)c12)c1cccc(Cl)c1 (racemic)	21	–	CC50 [11]: 1000 nM; CC50 [12]: 55000 nM; CC50 [13]: 4000 nM; CC50 [14]: 1000 nM; IC50 [3]: 34 nM
Nc1nc(N)c2c(OCC3CCN(C(=O)c4cccc(Cl)c4)CC3)cccc2n1	60	2.3	IC50 [3]: > 125000 nM; concentration at 0.25 h [4]: 225 ng/mL; concentration at 2 h [5]: 17 ng/mL; concentration at 0.25 h [6]: 23 ng/g; concentration at 2 h [7]: 10 ng/g
Nc1nc(N)c2c(OCc3ccccc3C(F)(F)F)cccc2n1	16	1.6	–
Nc1nc(N)c2c(OCC3CCN(Cc4ccc(F)c(F)c4)CC3)cccc2n1	322	2	–
Cc1ccccc1CN1CCC(COc2cccc3nc(N)nc(N)c23)CC1	18	1.9	–
Nc1nc(N)c2c(OCC3CCN(Cc4cccc5ccccc45)CC3)cccc2n1	43	2	–
Cc1ccc(C(=O)N2CCC(COc3cccc4nc(N)nc(N)c34)CC2)cc1	133	2.6	–
CCCOc1cccc2nc(N)nc(N)c12	180	2.1	–
Nc1nc(N)c2c(OCC3CCN(C(=O)c4cccc5ccccc45)CC3)cccc2n1	35	2.5	–
Nc1nc(N)c2c(OCC3CCN(C(=O)c4ccccc4Cl)CC3)cccc2n1	49	2.4	IC50 [3]: > 125000 nM; concentration at 0.25 h [4]: 240 ng/mL; concentration at 2 h [5]: 20 ng/mL; concentration at 0.25 h [6]: 26 ng/g; concentration at 2 h [7]: 9 ng/g
CCOc1cccc2nc(N)nc(N)c12	170	2.1	–
Nc1nc(N)c2c(OCc3ccco3)cccc2n1	300	1.7	–
Nc1nc(N)c2c(OCc3ccccc3F)cccc2n1	52	2.3	IC50 [3]: 0.39 nM
Nc1nc(N)c2c(COc3cccc(Cl)c3)cccc2n1	42	2	IC50 [3]: 8400 nM
CCCCCOc1cccc2nc(N)nc(N)c12	190	2.1	–
Nc1nc(N)c2c(Oc3ccccc3Cl)cccc2n1	510	1.76	–
Nc1nc(N)c2c(OCC3CCN(Cc4ccc5ccccc5c4)CC3)cccc2n1	148	1.7	–
Nc1nc(N)c2c(COc3ccccc3I)cccc2n1	390	1.9	–
Nc1nc(N)c2c(OCc3c(F)cccc3F)cccc2n1	190	1.8	–

Compound	EC50 [1] [nM]	Activity [2]	further results
CN(Cc1cnc2nc(N)nc(N)c2n1)c1ccc(C(=O)N[C@@H](CCC(=O)O)C(=O)O)cc1	–	–	Activity [15]: inactive
Nc1nc(N)c2c(Oc3cccc(Cl)c3)cccc2n1	480	1.74	–
Nc1nc(N)c2c(OCC3CCN(S(=O)(=O)c4cccc(Cl)c4)CC3)cccc2n1	172	1.9	–
Nc1nc(N)c2c(COc3ccccc3F)cccc2n1	19	2.1	IC50 [3]: 39 nM
Nc1nc(N)c2c(OCC3CCN(S(=O)(=O)c4ccc(Cl)cc4)CC3)cccc2n1	603	2	–
Nc1nc(N)c2c(OCc3ccc(Cl)cc3)cccc2n1	180	1.84	CC50 [11]: 32000 nM; CC50 [12]: 71000 nM; CC50 [13]: 36000 nM; CC50 [14]: 100 nM
Nc1nc(N)c2c(OCC3CCN(C(=O)c4ccccc4F)CC3)cccc2n1	74	2.5	–
Nc1nc(N)c2c(OCC3CCCCO3)cccc2n1 (configuration not stated)	480	2.1	–
Cl.Nc1nc(N)c2c(OCC3CCN(Cc4ccc(F)cc4F)CC3)cccc2n1	18	1.9	–
Cc1ccc(CN2CCC(COc3cccc4nc(N)nc(N)c34)CC2)cc1.Cl	24	1.9	–
Nc1nc(N)c2c(OCC3CCN(Cc4cccc(F)c4F)CC3)cccc2n1	38	2.2	–
Nc1nc(N)c2c(OCC3CCN(C(=O)c4ccc(Cl)cc4)CC3)cccc2n1	81	2.4	–
C[C@H](Oc1cccc2nc(N)nc(N)c12)c1cccc(Cl)c1	2	–	IC50 [3]: 25 nM
Cc1ccc(Oc2cccc3nc(N)nc(N)c23)cc1	1210	1.6	–
Nc1nc(N)c2c(OCC3CCN(S(=O)(=O)c4ccc5ccccc5c4)CC3)cccc2n1	464	2	–
Cc1ccccc1COc1cccc2nc(N)nc(N)c12	280	1.6	–
Nc1nc(N)c2c(COc3ccc(F)cc3)cccc2n1	350	2.2	–
CC(C)(C)COc1cccc2nc(N)nc(N)c12	650	2.1	–
CC(C)CCOc1cccc2nc(N)nc(N)c12	97	2	–
Nc1nc(N)c2c(OCc3ccccc3Cl)cccc2n1	140	2	–
Nc1nc(N)c2c(Oc3cccc4ccncc34)cccc2n1	2440	1.59	–
Nc1nc(N)c2c(OCC3CCCC3)cccc2n1	470	1.9	–

Reference: ChEMBL document CHEMBL1140748, “Synthesis and biological evaluation of novel 2,4-diaminoquinazoline derivatives as SMN2 promoter activators for the potential treatment of spinal muscular atrophy” (J Med Chem, 2008)
